Screening results as filed in PubChem BioAssay.
A selection: hits, their analogues and other compounds. The true share with any hit is near 3.1%.
KCNQ1 inh: inhibitors of human KCNQ1 channel, primary screen, cell-based, thallium flux, high-throughput; Potassium voltage-gated channel subfamily KQT member 1 (Homo sapiens), P51787; CHO-K1 KCNQ1, FluxOR thallium flux fluorescence; stronger effect = higher value; B-score at 10 µM; hit rate 1.3% among 310,000; AID 2642, 2010;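 active means compounds whose thallium flux B-score, printed positive for inhibition, exceeds three library SD while starting fluorescence stays within three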;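 further: channel opened by potassium depolarization with thallium stimulus after 20 min compound exposure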
Target sequence (P51787 whole entry, looked up): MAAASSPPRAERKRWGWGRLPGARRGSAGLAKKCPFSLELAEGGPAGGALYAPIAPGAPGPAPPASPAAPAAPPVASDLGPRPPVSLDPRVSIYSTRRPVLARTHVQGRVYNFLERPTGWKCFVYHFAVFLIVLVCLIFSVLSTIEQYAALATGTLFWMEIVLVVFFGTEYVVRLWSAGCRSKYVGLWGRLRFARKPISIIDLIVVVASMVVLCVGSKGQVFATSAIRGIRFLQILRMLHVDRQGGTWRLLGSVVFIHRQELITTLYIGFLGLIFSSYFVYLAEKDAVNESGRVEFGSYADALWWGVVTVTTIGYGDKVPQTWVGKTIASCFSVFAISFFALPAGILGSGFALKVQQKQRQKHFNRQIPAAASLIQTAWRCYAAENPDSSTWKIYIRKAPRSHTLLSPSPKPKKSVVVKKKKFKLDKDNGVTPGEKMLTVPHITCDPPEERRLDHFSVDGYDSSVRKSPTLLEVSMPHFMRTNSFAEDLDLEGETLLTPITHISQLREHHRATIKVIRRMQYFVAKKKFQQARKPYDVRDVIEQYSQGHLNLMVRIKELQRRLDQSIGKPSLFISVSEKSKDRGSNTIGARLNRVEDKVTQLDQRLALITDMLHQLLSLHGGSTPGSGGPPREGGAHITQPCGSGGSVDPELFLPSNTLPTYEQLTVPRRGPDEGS
KCNQ1 pot: potentiators or activators of KCNQ1 channel, primary screen, cell-based, thallium flux, high-throughput; hit rate 0.35% among 310,000; CHO-K1 KCNQ1, thallium flux FluxOR fluorescence; stronger effect = higher value; B-score at 10 µM;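 active means fluorescence ratio B-score, a plate-corrected score, at least three library SD, with initial intensity B-score within 5 SD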
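assay system = CHO-K1 cells stably expressing KCNQ1 | medium = assay buffer, equal DMSO in all wells | timing = 37 °C overnight plating, 90-min dark dye load, 20-min compound pretreatment | measured by = kinetic FluxOR thallium fluorescence, 10-s 1-Hz baseline, 110-s post-stimulus read | measure = fluorescence change relative to baseline, converted to B score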
KCNK9 block: KCNK9 potassium channel inhibitors, primary screen, HEK293 cells, thallium flux; Potassium channel subfamily K member 9 (Homo sapiens), Q9NPC2; FluxOR thallium flux fluorescence; stronger effect = lower value; B-score at 10 µM; hit rate 1.2% among 310,000; AID 488922, 2010;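 active means ratio B-score over 3 SD below the library mean, with starting fluorescence within 5 SD of its mean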;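 further: negative B-score means less thallium flux so channel inhibition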
KCNK3 block: human KCNK3 channel inhibitors, primary screen, CHO cells, FluxOR thallium flux, B-score. Potassium channel subfamily K member 3 (Homo sapiens), O14649. FluxOR fluorescence; stronger effect = lower value. B-score at 10 µM. hit rate 0.84% among 340,000;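 active means B-score under library mean minus 4 SD, starting fluorescence ratio at most library mean plus 5 SD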;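 further: more negative B-score means stronger inhibition of thallium flux through KCNK3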
hERG protect: hERG rescue from dofetilide block, primary screen, cell-based, CHO-hERG, FluxOR thallium flux, dofetilide IC70; AID 1511, 2009; activation (rescue from dofetilide block), less the hit threshold, % at 10 µM; hit rate 0.51% among 310,000; dofetilide IC70 present; Voltage-gated inwardly rectifying potassium channel KCNH2 (Homo sapiens), Q12809;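 active means activation above the mean of controls blocked by dofetilide plus 5 SD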;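 further: thallium influx through hERG after potassium depolarization seen as dye fluorescence rise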
KCNK3 inh conf: retest of human KCNK3 channel inhibitors, confirmation, CHO cells, FluxOR thallium flux, triplicate. shares compounds with KCNK3 block. FluxOR fluorescence; 0% buffer, 100% carvedilol maximal block. ratio percent of control, % at 10 µM. hit rate 99% among 2,400;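 active means ratio percent of control, averaged over triplicates, above buffer control mean plus 5 SD, cut at about 64% in these data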;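 further: ratio is the fluorescence rise from min to max over baseline after thallium stimulus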
KCNK3 uninduced: thallium flux inhibition in non-induced cells, primary screen, counter-screen for KCNK3 inhibitor project, cell-based, non-induced KCNK3 line, FluxOR thallium, triplicate | hit rate 40% among 2,400 | thallium flux ratio (lower = more inhibition) at 10 µM | shares compounds with KCNK3 block | non-induced KCNK3 parental cells; stronger effect = lower value;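 active means thallium flux ratio, averaged over three wells, more than 5 SD below the buffer control mean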;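 further: host cells are CHO cells without KCNK3 induction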
Of the large screens only hits and unclear results are named; the others gave an inactive call (follow-up assays come after a bar, where shown).

COc1ccccc1-c1noc2ncnc(Nc3cccc(C)c3C)c12	none
CC(C)NC(=O)C(c1ccc(F)cc1)N(C(=O)CCC(=O)Nc1ccccn1)C1CCCC1 (stereo unspecified)	KCNK3 block -12.6 | KCNK3 inh conf 89.0 | KCNK3 uninduced inactive
C=CCn1c(SCc2csc(C)n2)nc2sc3c(c2c1=O)CCCC3	KCNK3 block -8.9 | KCNK3 inh conf 122 | KCNK3 uninduced 0.14
CCC(C)N(C(=O)COC(=O)c1cc([N+](=O)[O-])ccc1N)C1CCS(=O)(=O)C1 (stereo unspecified)	none
Cc1cc(NCc2ccccc2)nc(-c2ccccc2O)n1	KCNK3 block -11 | KCNK3 inh conf 133 | KCNK3 uninduced 0.13
COCCSc1nnc(NC(=O)C2CC(=O)N(C3CCCC3)C2)s1 (stereo unspecified)	none
CCCOc1ccc(C(=O)NNC(=S)NC(C)=O)cc1	none
COc1ccc(C(=O)CSC2=C(C#N)C3(CCCCC3)C(C#N)=C(N)N2)cc1	KCNK3 block -10 | KCNK3 inh conf 112 | KCNK3 uninduced 0.12
COc1ccccc1/C=N/NC(=O)CSc1ccc2ccccc2n1	KCNK3 block -11 | KCNK3 inh conf 114 | KCNK3 uninduced inactive
CCCN1Cc2cccc(C(=O)NCCc3cccc(C)c3)c2C1=O	KCNK3 block -9.7 | KCNK3 inh conf 110 | KCNK3 uninduced 0.15
O=C(O)c1cc(S(=O)(=O)N2CCCCC2)ccc1N1CCOCC1	none (no result: KCNQ1 inh, KCNQ1 pot, KCNK9 block, hERG protect)
N#Cc1cccc(CN2CCCN(Cc3ccc(F)cc3)S2(=O)=O)c1	KCNK3 block -9.2 | KCNK3 inh conf 94 | KCNK3 uninduced 0.15
CC(Oc1ccc(Br)cc1)C(=O)NCC(c1cccs1)N1CCOCC1 (stereo unspecified)	none
Cc1ccc(-c2cc(C(=O)N/N=C/c3c(C)nn(-c4ccccc4)c3C)n[nH]2)s1	KCNK3 block -9.1 | KCNK3 inh conf 130 | KCNK3 uninduced 0.13
Cc1ccc(Nc2c(-c3ccccc3O)nc3cnccn23)cc1	KCNK3 block -9.18 | KCNK3 inh conf 115.3 | KCNK3 uninduced 0.126
CCOc1c(Cl)cc(/C=C/C(=O)N(CC)CC(=O)NCc2cccs2)cc1OC	none
CCN1C(=O)[C@H]2[C@@H](c3ccc(-c4ccc(C(C)=O)cc4)cc3)N3CCCC[C@@]3(C(=O)OC)[C@H]2C1=O	none
COC(=O)C1=C(C)N=C2SCCC(=O)N2C1c1ccc(C(=O)OC)cc1 (stereo unspecified)	KCNK3 block -8.91 | KCNK3 inh conf 78.3 | KCNK3 uninduced 0.153
O=C(c1cc(COc2ccc3ncccc3c2)on1)N1CCCC1	none
Cc1cc(C)c2nc(-c3cccc(Cl)c3)c(C)c(C(=O)N3CCOCC3)c2c1	KCNK9 block -7.37, KCNK3 block -9.55 | KCNK3 inh conf 121.7 | KCNK3 uninduced 0.15
O=[N+]([O-])c1ccccc1/C=N\N1CCN(c2ccccc2)CC1	none
Cn1c(SCc2cccc(Br)c2)nc2ccccc2c1=O	KCNK3 block -10 | KCNK3 inh conf 160 | KCNK3 uninduced 0.082
CC(C)c1ccccc1-n1c(SCC(=O)c2ccc3c(c2)NC(=O)CO3)nc2ccccc2c1=O	KCNQ1 inh 6, KCNK9 block -7.4, KCNK3 block -11 | KCNK3 inh conf 115 | KCNK3 uninduced 0.15
Cc1ccc(/C=N/N2C(=S)SC(C)(C)C2N(O)C(=O)Nc2ccc([N+](=O)[O-])cc2)cc1 (stereo unspecified)	none
O=[N+]([O-])c1ccc(C2CCCC/C2=N/OCc2ccccc2F)c([N+](=O)[O-])c1 (stereo unspecified)	KCNQ1 inh 12, KCNK3 block -8.72 | KCNK3 inh conf 121.3 | KCNK3 uninduced inactive
COc1ccc2cc(OCC(=O)NNC(=O)Nc3ccc(C(C)=O)cc3)ccc2c1	none
O=C(Cn1c(CO)nc2ccccc21)Nc1cc(C(F)(F)F)ccc1N1CCOCC1	KCNK3 block -10.2 | KCNK3 inh conf 65.7 | KCNK3 uninduced inactive
Cc1onc(-c2ccccc2)c1C(=O)NC1CC1	none (no result: KCNQ1 inh, KCNQ1 pot, KCNK9 block, hERG protect)
Cc1ccc(C)c(N2CCN(S(=O)(=O)c3ccc(-c4cc(C)no4)s3)CC2)c1	none
CC1=C(C(=O)OC(C)C)C(c2ccc(C)o2)C(C(=O)OC(C)C)=C(C)N1	KCNK3 block -9.4 | KCNK3 inh conf 113 | KCNK3 uninduced 0.14
O=C(N/N=C/c1ccc[nH]1)c1cc(-c2ccc(Cl)cc2)nc2ccccc12	KCNK3 block -9.1 | KCNK3 inh conf 124 | KCNK3 uninduced 0.12
O=C(CC(c1ccccc1)c1ccccc1)Nc1ccc(Cl)cn1	KCNK3 block -8.9 | KCNK3 inh conf 109 | KCNK3 uninduced inactive
COc1ccc(C2C(C(=O)c3ccco3)=C(O)C(=O)N2Cc2cccnc2)cc1OC (stereo unspecified)	KCNK3 block -9.3 | KCNK3 inh conf 64 | KCNK3 uninduced inactive
Cc1coc2cc3oc(=O)ccc3cc12	none
COc1ccc(/C=N\N2CCN(Cc3ccccc3Cl)CC2)cc1	none
Cc1[nH]c2ccc(F)cc2c1CCN(Cc1cccnc1)C(=S)Nc1ccccc1	KCNK3 block -10 | KCNK3 inh conf 91 | KCNK3 uninduced inactive
C=CCC1(O)C(=O)N2C(=C1C(=O)OCC)c1ccc3ccccc3c1CC2(C)C (stereo unspecified)	none
O=CN/C=C/c1cccc(O)c1	none (no result: KCNQ1 inh, KCNQ1 pot, KCNK9 block, hERG protect)
CCn1c(SCc2cccc(OC)c2)nc2ccccc2c1=O	KCNK3 block -10 | KCNK3 inh conf 128 | KCNK3 uninduced 0.13
CC(C)/C=C/CN1CCC(Oc2ccc(C(=O)N3CCCC3)cc2)CC1	none
Cc1cccc(OCCCn2c(=O)oc3ccc(C)cc32)c1	KCNK3 block -9.3 | KCNK3 inh conf 94 | KCNK3 uninduced inactive
CCOC(=O)c1c(C)n(S(=O)(=O)c2ccc(C)cc2)c2ccc(O)c(C(=O)O)c12	none
C=C(C)COc1ccc(-c2[nH]ncc2-c2ccccc2OC)c(O)c1	KCNK3 block -9 | KCNK3 inh conf 96 | KCNK3 uninduced inactive
COc1ccc(-c2cc(C(=O)Nc3cc(Cl)ccc3O)no2)cc1	none
CSc1ccc(CN(C)C(=O)CNC(=O)c2sc3ccccc3c2Cl)cc1	none
O=C(NNC(=O)C12CC3CC(CC(C3)C1)C2)c1ccccc1[N+](=O)[O-]	none
Fc1ccc(C(c2nnnn2Cc2cccs2)N2CCN(c3ccccc3)CC2)cc1 (stereo unspecified)	KCNK9 block -7.4, KCNK3 block -10 | KCNK3 inh conf 102 | KCNK3 uninduced inactive
O=C(Nc1cc(Cl)ccc1N1CCCCC1)c1cccs1	KCNK9 block -7.3, KCNK3 block -14 | KCNK3 inh conf 128 | KCNK3 uninduced 0.12
Cc1ccc(-c2nc(=S)c3c(n2Cc2ccco2)CCCC3)cc1	none (no result: KCNQ1 inh, KCNQ1 pot, KCNK9 block, hERG protect)
